ChEMBL document CHEMBL2203099, “Identification of a crucial amino acid in the helix position 6.51 of human tachykinin neurokinin 1 and 3 receptors contributing to the insurmountable mode of antagonism by dual NK₁/NK₃ antagonists” (J Med Chem, 2012)
Active and inactive are the calls of the source. No cut-off for these calls is given here.

Experiments:
HEK293 = experiment: Selectivity ratio of Ki for human NK3 Y247F mutant expressed in HEK293 cells to Ki for wild type human NK3 receptor expressed in HEK293 cells; type: cell-based
Neuromedin-K receptor = Neuromedin-K receptor (Homo sapiens, UniProt P29371, Y247W); experiment: Displacement of radioligand [3H]osanetant at human NK3 Y247W mutant expressed in HEK293 cells; type: cell-based
Neuromedin-K receptor, sequence (P29371 whole entry Y247W): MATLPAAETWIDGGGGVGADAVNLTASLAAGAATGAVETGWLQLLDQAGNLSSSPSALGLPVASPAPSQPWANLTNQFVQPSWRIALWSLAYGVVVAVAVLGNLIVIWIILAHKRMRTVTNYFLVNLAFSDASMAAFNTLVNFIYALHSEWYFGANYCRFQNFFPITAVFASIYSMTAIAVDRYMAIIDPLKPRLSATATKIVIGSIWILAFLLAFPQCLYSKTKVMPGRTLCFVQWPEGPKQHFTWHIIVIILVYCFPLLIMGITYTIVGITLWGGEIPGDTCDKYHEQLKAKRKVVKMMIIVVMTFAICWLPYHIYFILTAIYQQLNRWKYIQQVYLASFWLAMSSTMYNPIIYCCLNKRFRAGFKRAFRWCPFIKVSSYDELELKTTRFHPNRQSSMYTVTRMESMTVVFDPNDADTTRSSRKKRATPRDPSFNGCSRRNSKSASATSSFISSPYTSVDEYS

[1] = tested on: T1, Neuromedin-K receptor (Homo sapiens), P29371 [Y315F]; experiment: Antagonist activity at human NK3 Y315F6.51 mutant expressed in HEK293 cells assessed as decrease in [MePhe7]NKB-induced [3H]IP accumulation at 10 nM after 20 mins; type: functional, cell-based
T1 sequence (whole entry): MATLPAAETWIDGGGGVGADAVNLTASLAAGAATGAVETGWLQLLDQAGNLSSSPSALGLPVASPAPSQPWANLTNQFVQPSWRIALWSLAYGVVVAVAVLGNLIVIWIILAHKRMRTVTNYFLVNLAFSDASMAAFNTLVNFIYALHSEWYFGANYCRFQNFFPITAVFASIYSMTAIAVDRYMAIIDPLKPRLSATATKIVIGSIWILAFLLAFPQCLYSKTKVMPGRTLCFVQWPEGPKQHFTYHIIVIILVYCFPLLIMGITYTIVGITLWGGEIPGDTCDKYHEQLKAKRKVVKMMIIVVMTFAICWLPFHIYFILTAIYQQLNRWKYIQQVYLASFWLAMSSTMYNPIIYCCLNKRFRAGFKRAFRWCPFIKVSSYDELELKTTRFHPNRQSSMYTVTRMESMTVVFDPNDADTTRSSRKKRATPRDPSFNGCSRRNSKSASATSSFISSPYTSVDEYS

Substance-P receptor [2] = target: Substance-P receptor (Homo sapiens, UniProt P25103); experiment: Noncompetitive inhibition of wild type human NK1 receptor expressed in HEK293 cells assessed as decrease in SP1-induced [3H]IP accumulation after 20 mins; type: cell-based
Substance-P receptor (Homo sapiens, UniProt P25103), sequence (P25103 whole entry): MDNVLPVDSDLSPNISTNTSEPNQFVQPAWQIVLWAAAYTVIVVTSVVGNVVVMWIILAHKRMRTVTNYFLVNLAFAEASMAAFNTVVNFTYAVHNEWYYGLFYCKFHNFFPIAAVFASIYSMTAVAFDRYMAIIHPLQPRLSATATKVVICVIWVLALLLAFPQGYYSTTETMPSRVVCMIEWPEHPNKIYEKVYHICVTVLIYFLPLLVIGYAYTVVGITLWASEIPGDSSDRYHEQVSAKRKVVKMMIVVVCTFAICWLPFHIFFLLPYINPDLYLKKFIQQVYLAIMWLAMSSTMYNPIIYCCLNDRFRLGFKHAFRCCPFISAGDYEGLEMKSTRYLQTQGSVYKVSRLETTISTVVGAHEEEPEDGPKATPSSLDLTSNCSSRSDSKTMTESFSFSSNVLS

[3] = tested on: T1, Neuromedin-K receptor (Homo sapiens), P29371 [Y315F]; experiment: Noncompetitive inhibition at human NK3 Y315F6.51 mutant expressed in HEK293 cells assessed as decrease in [MePhe7]NKB-induced [3H]IP accumulation after 20 mins; type: cell-based
How it was run: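 HEK293 cells transiently expressing human NK3 WT or mutant, labeled with myo-[³H]inositol in LiCl buffer. Antagonist preincubated 20 min at 37 °C, then [MePhe⁷]NKB (0.01 nM–1 μM) added for 45 min at 37 °C. [³H]IP read by SPA beads. Schild analysis of EC50 shift and Emax depression across increasing antagonist concentrations gives pA2, slope and mode of antagonism.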

Substance-P receptor [4] = target: Substance-P receptor (Homo sapiens, UniProt P25103, F264Y); experiment: Displacement of radioligand [3H]SP from human NK1 F264Y6.51 mutant expressed in HEK293 cells; type: cell-based
Substance-P receptor (Homo sapiens, UniProt P25103, F264Y), sequence (P25103 whole entry F264Y): as the sequence (P25103 whole entry) above, with F264Y counted along it
How it was run: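 Membranes from transiently transfected HEK293 cells, 2.5 μg protein/well, in 50 mM HEPES pH 7.4 with 3 mM MnCl2, phosphoramidon, leupeptin and 0.04% BSA. 10 competitor concentrations (0.0003–10 μM), 90 min at rt. Nonspecific binding with 10 μM NK1 antagonist. Filtration, then scintillation counting. Ki by Cheng–Prusoff. Three experiments, each in duplicate.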

Ki (Neuromedin-K receptor): 3.4 nM
Activity [1]: Active
inhibition (Substance-P receptor [2]): Active
inhibition [3]: Active
Ki (Substance-P receptor [4]): 1.1 nM
Compound: Cc1cc(F)ccc1-c1cc(N2CC[C@H](O)[C@H]2CO)ncc1N(C)C(=O)C(C)(C)c1cc(C(F)(F)F)cc(C(F)(F)F)c1
Ratio Ki (HEK293): 1.3
